Measurements as given in ChEMBL document CHEMBL4130408, “Photoactivation provides a mechanistic explanation for pan-assay interference behaviour of 2-aminopyrroles in lipoxygenase inhibition” (Eur J Med Chem, 2017).
Activity calls are given as the source filed them. The rule behind the calls is not given here.

Legend:
HCC-1.2 [1] = experiment: Cytotoxicity against human HCC1.2 cells assessed as growth inhibition after 48 hrs by neutral red assay; format: functional; settings: for CC50: HCC-1.2, 48 h, read-out: LD50 (the source's name)
Summary of the method: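 HCC-1.2 hepatocarcinoma cells grown in RPMI1640 with 10% heat-inactivated FCS at 37 °C, 5% CO2. 2 × 10^5 cells/well seeded and grown 48 h. Viable cells quantified by neutral red (50 μg/mL) uptake from serum-free medium over 2 h. Dye dissolved in 1% acetic acid/70% ethanol, read as absorbance 560 minus 620 nm. Triplicate wells; three to five independent experiments; LD50 reported.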

[2] = molecular target: T1, Polyunsaturated fatty acid lipoxygenase ALOX15 (Homo sapiens, UniProt P16050); experiment: Inhibition of recombinant human 15-LOX-1 expressed in Escherichia coli BL21(DE3) using linoleic acid as substrate preincubated for 10 mins followed by substrate addition
T1 sequence (P16050 whole entry): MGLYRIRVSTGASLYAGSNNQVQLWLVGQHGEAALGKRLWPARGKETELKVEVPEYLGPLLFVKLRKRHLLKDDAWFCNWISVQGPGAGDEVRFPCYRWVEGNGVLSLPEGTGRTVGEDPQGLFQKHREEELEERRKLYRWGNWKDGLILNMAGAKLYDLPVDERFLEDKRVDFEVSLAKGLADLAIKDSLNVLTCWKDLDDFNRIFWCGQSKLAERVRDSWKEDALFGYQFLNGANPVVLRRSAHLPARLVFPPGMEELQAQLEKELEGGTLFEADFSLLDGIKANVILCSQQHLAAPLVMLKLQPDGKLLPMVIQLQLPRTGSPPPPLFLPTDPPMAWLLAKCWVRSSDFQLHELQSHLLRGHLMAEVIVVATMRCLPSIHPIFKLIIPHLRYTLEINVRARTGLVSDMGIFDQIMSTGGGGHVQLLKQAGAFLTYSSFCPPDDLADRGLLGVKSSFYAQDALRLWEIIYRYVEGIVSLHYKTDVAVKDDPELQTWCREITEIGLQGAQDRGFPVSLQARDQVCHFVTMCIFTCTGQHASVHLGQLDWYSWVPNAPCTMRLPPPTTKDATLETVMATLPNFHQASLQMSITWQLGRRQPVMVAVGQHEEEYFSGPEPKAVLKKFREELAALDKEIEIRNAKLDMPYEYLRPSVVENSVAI

HCC-1.2 [3] = experiment: Photocytotoxicity against human HCC1.2 cells assessed as decrease in cell viability at 1 to 10 uM preincubated with UV light at 365 nm for 10 mins measured after 48 hrs by neutral red assay; format: functional, cell-based
HCC-1.2 [4] = experiment: Photocytotoxicity against human HCC1.2 cells assessed as growth inhibition at 1 to 10 uM after day light irradiation for 10 mins; format: functional, cell-based
[5] = molecular target: T2, Polyunsaturated fatty acid lipoxygenase ALOX15 (Homo sapiens) (UniProt P16050); experiment: Inhibition of recombinant human 15-LOX-1 expressed in Escherichia coli BL21(DE3) at 10 uM preincubated with UV light at 254 nm for 2 to 10 mins followed by measuring UV absorbance of 13(S)-HpODE at 234 nm over 16 mins
T2 sequence (whole entry): T1 sequence (P16050 whole entry)
Summary of the method: (§1)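 254 nm UV irradiation used as a control during preincubation of h-15-LOX-1 with inhibitor. Activity was then read as 13(S)-HpODE absorbance at 234 nm over 16 min, against a no-inhibitor control. Assay buffer 25 mM HEPES pH 7.4.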

[6] = molecular target: T2, Polyunsaturated fatty acid lipoxygenase ALOX15 (Homo sapiens); experiment: Inhibition of recombinant human 15-LOX-1 expressed in Escherichia coli BL21(DE3) assessed as residual activity at 10 uM preincubated in darkness followed by measuring UV absorbance of 13(S)-HpODE at 234 nm over 16 mins
Summary of the method: (§2)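 Light-sensitivity test: h-15-LOX-1 preincubated with inhibitor for 2, 5 and 10 min under daylight, 365 nm UV irradiation or darkness, in triplicate. Linoleic acid conversion to 13(S)-HpODE then followed at 234 nm over 16 min, relative to a no-inhibitor positive control. Buffer 25 mM HEPES pH 7.4. Experiments repeated at least twice.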

HCC-1.2 [7] = experiment: Photocytotoxicity against human HCC1.2 cells assessed as decrease in cell viability at 1 to 10 uM preincubated with day light for 10 mins measured after 48 hrs by neutral red assay; format: functional, cell-based
[8] = molecular target: T2, Polyunsaturated fatty acid lipoxygenase ALOX15 (Homo sapiens); experiment: Inhibition of recombinant human 15-LOX-1 expressed in Escherichia coli BL21(DE3) at 10 uM preincubated with UV light at 365 nm followed by measuring UV absorbance of 13(S)-HpODE at 234 nm over 16 mins; settings: TDE = time-dependent effect; summary of the method: as §2
[9] = molecular target: T2, Polyunsaturated fatty acid lipoxygenase ALOX15 (Homo sapiens); experiment: Inhibition of recombinant human 15-LOX-1 expressed in Escherichia coli BL21(DE3) at 10 uM preincubated in light followed by measuring UV absorbance of 13(S)-HpODE at 234 nm over 16 mins; settings: TDE = time-dependent effect; summary of the method: as §2
HCC-1.2 [10] = experiment: Photocytotoxicity against human HCC1.2 cells assessed as decrease in cell viability at 0.4 to 10 uM preincubated with day light for 10 mins measured after 48 hrs by neutral red assay; format: functional, cell-based
[11] = molecular target: T2, Polyunsaturated fatty acid lipoxygenase ALOX15 (Homo sapiens); experiment: Inhibition of recombinant human 15-LOX-1 expressed in Escherichia coli BL21(DE3) at 15 uM preincubated in light followed by measuring UV absorbance of 13(S)-HpODE at 234 nm over 16 mins; settings: TDE = time-dependent effect; summary of the method: as §2
[12] = molecular target: T2, Polyunsaturated fatty acid lipoxygenase ALOX15 (Homo sapiens); experiment: Inhibition of recombinant human 15-LOX-1 expressed in Escherichia coli BL21(DE3) assessed as residual activity at 15 uM preincubated in darkness followed by measuring UV absorbance of 13(S)-HpODE at 234 nm over 16 mins; summary of the method: as §2
[13] = molecular target: T2, Polyunsaturated fatty acid lipoxygenase ALOX15 (Homo sapiens); experiment: Inhibition of recombinant human 15-LOX-1 expressed in Escherichia coli BL21(DE3) at 15 uM preincubated with UV light at 365 nm followed by measuring UV absorbance of 13(S)-HpODE at 234 nm over 16 mins; settings: TDE = time-dependent effect; summary of the method: as §2
[14] = molecular target: T2, Polyunsaturated fatty acid lipoxygenase ALOX15 (Homo sapiens); experiment: Inhibition of recombinant human 15-LOX-1 expressed in Escherichia coli BL21(DE3) assessed as residual activity at 50 uM using linoleic acid as substrate preincubated for 10 mins followed by substrate addition
Summary of the method: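 h-15-LOX-1 (1:100 enzyme stock, 1:400 final) preincubated 10 min at room temperature with inhibitor in 25 mM HEPES pH 7.4, then linoleic acid added to 25 µM final (inhibitor 50 µM final). 13(S)-HpODE formation read as A234 over time, rate taken from linear part within first 16 min; no-inhibitor = 100%, no-enzyme = 0%. Triplicate.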

[15] = molecular target: T2, Polyunsaturated fatty acid lipoxygenase ALOX15 (Homo sapiens); experiment: Inhibition of recombinant human 15-LOX-1 expressed in Escherichia coli BL21(DE3) at 15 uM preincubated with UV light at 254 nm for 2 to 10 mins followed by measuring UV absorbance of 13(S)-HpODE at 234 nm over 16 mins; summary of the method: as §1
[16] = molecular target: T2, Polyunsaturated fatty acid lipoxygenase ALOX15 (Homo sapiens); experiment: Uncompetitive inhibition of recombinant human 15-LOX-1 expressed in Escherichia coli BL21(DE3) assessed as enzyme apparent Vmax at 6 uM using linoleic acid as substrate preincubated for 10 mins followed by substrate addition by Lineweaver-Burk plot analysis (reference value: 106.10 +/- 40.95 abs/hr)
[17] = molecular target: T2, Polyunsaturated fatty acid lipoxygenase ALOX15 (Homo sapiens); experiment: Uncompetitive inhibition of recombinant human 15-LOX-1 expressed in Escherichia coli BL21(DE3) assessed as enzyme apparent Vmax at 8 uM using linoleic acid as substrate preincubated for 10 mins followed by substrate addition by Lineweaver-Burk plot analysis (reference value: 106.10 +/- 40.95 abs/hr)
HCC-1.2 [18] = experiment: Photocytotoxicity against human HCC1.2 cells assessed as decrease in cell viability preincubated with day light for 10 mins measured after 48 hrs by neutral red assay; format: functional, cell-based
HCC-1.2 [19] = experiment: Photocytotoxicity against human HCC1.2 cells assessed as decrease in cell viability preincubated with UV light at 365 nm for 10 mins measured after 48 hrs by neutral red assay; format: functional, cell-based
[20] = compound: Nc1[nH]c(C(=O)c2ccccc2)c(-c2ccc(Cl)cc2Cl)c1C(=O)c1ccc(Cl)c(Cl)c1; experiment: Uncompetitive inhibition of recombinant human 15-LOX-1 expressed in Escherichia coli BL21(DE3) assessed as apparent Km for substrate at 6 uM using linoleic acid as substrate preincubated for 10 mins followed by substrate addition by Lineweaver-Burk plot analysis (reference value: 32.67 +/- 12.23 uM)
[21] = compound: Nc1[nH]c(C(=O)c2ccccc2)c(-c2ccc(Cl)cc2Cl)c1C(=O)c1ccc(Cl)c(Cl)c1; experiment: Uncompetitive inhibition of recombinant human 15-LOX-1 expressed in Escherichia coli BL21(DE3) assessed as apparent Km for substrate at 8 uM using linoleic acid as substrate preincubated for 10 mins followed by substrate addition by Lineweaver-Burk plot analysis (reference value: 32.67 +/- 12.23 uM)

`Nc1[nH]c(C(=O)c2ccccc2)c(-c2ccc(Cl)cc2Cl)c1C(=O)c1ccc(Cl)cc1` was tested, and the Activity (HCC-1.2 [1]) was “Dose-dependent effect”, the CC50 (HCC-1.2 [1]) was 1050 nM and the IC50 [2] was greater than 100000 nM.

`Nc1[nH]c(C(=O)c2ccccc2)c(-c2ccc(Cl)cc2Cl)c1C(=O)c1cccc(Cl)c1` was tested, and the Activity (HCC-1.2 [3]) was “Active”, the Activity (HCC-1.2 [1]) was “Dose-dependent effect” and the CC50 (HCC-1.2 [1]) was 690 nM. The Activity (HCC-1.2 [4]) was “Active”, the inhibition [5] was “inactive” and the Activity [6] was 80%. For the same molecule, the Activity (HCC-1.2 [7]) was “Active”, the inhibition [8] was “Tde” and the inhibition [9] was “Tde”. It also gave an IC50 [2] of 6900 nM.

For `Cc1cccc(C(=O)c2c(N)[nH]c(C(=O)c3ccccc3)c2-c2ccc(Cl)cc2Cl)c1`, the Activity (HCC-1.2 [1]) was “Dose-dependent effect”, the CC50 (HCC-1.2 [1]) was 1040 nM and the IC50 [2] was greater than 100000 nM. The Activity (HCC-1.2 [10]) was “Active”.

In the case of `Nc1[nH]c(C(=O)c2ccccc2)c(-c2ccc(Cl)cc2Cl)c1C(=O)c1ccc(Cl)c(Cl)c1`, the inhibition [11] is reported as “Tde”, the Activity (HCC-1.2 [1]) is reported as “Dose-dependent effect” and the CC50 (HCC-1.2 [1]) is reported as 550 nM. For the same molecule, the Activity [12] was 80%, the inhibition [13] was “Tde” and the Activity [14] was 40.8%. For the same molecule, the inhibition [15] was “inactive”, the Vmax(app) [16] was 68.2 abs/hr and the Vmax(app) [17] was 47.2 abs/hr. The IC50 [2] was 12800 nM.

`Nc1[nH]c(C(=O)c2ccccc2)c(-c2ccc(F)cc2F)c1C(=O)c1cccc(Cl)c1` was tested, and the Activity (HCC-1.2 [1]) was “Dose-dependent effect”, the CC50 (HCC-1.2 [1]) was 990 nM and the Activity (HCC-1.2 [18]) was “inactive”. For the same molecule, the Activity (HCC-1.2 [19]) was “inactive”.

For `Nc1[nH]c(C(=O)c2ccccc2)c(-c2ccc(O)cc2O)c1C(=O)c1cccc(Cl)c1`, the Activity (HCC-1.2 [1]) was “Dose-dependent effect”, the CC50 (HCC-1.2 [1]) was 2750 nM and the IC50 [2] was 8300 nM.

B1: Polyunsaturated fatty acid lipoxygenase ALOX15 (Homo sapiens), P16050 (protein)
chain: T1 sequence (P16050 whole entry)
Molecule B1 has a Km [20] of 24 µM and a Km [21] of 20 µM.
